For data set [1], the system named is UACC-903. The data set is described as follows: Induction of apoptosis in human UACC-903 cells harboring BRAF mutant assessed as apoptotic cells level at 5 uM after 24 hrs by AAD dye containing caspase 3/7 activity assay (reference value: 6.88%). The data set is classed as functional.
The subject of data set [2] is UACC-903. Nature of the data set: Induction of apoptosis in human UACC-903 cells harboring BRAF mutant assessed as apoptotic cells level at 25 uM after 24 hrs by AAD dye containing caspase 3/7 activity assay (reference value: 6.88%). The data set is classed as functional.
Data set [3] deals with UACC-903. Nature of the data set: Induction of apoptosis in human UACC-903 cells harboring BRAF mutant assessed as early apoptotic cells at 5 uM after 24 hrs by Annexin V/7-AAD staining-based assay (reference value: 2.68%). The data set is classed as functional.
For data set [4], the system named is CHL-1. The data set is described as follows: Induction of apoptosis in human CHL-1 cells harboring wild type BRAF assessed as increase in dead cells at 25 uM after 24 hrs by Calcein-AM/ethidium bromide staining-based fluorescence assay (reference value: 2%). Format: functional.
In data set [5] the test system is UACC-903. The data set is described as follows: Induction of apoptosis in human UACC-903 cells harboring BRAF mutant assessed as dead cells level at 25 uM after 24 hrs by AAD dye containing caspase 3/7 activity assay (reference value: 0.06%). The data set is classed as functional.
Data set [6] deals with UACC-903. Nature of the data set: Induction of apoptosis in human UACC-903 cells harboring BRAF mutant assessed as decrease in Bcl-xL level at 5 to 25 uM after 24 hrs by Western blot analysis. Format: functional, cell-based. An outline of the steps:
(§1)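 2 × 10^6 cells treated with the indicated concentrations for 24 h. Whole-cell lysates run on SDS-PAGE, transferred to PVDF, probed with antibodies against apoptosis/survival proteins, and detected by enhanced chemiluminescence.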

The test system of data set [7] is CHL-1. Nature of the data set: Induction of apoptosis in human CHL-1 cells harboring wild type BRAF assessed as decrease in survivin level at 5 to 25 uM after 24 hrs by Western blot analysis. Format: functional, cell-based. The method, boiled down:
as §1

Data set [8] relates to UACC-903. The data set is described as follows: Induction of apoptosis in human UACC-903 cells harboring BRAF mutant assessed as increase in dead cells at 50 uM after 24 hrs by Calcein-AM/ethidium bromide staining-based fluorescence assay (reference value: 3%). Format: functional.
The test system of data set [9] is CHL-1. Nature of the data set: Induction of apoptosis in human CHL-1 cells harboring wild type BRAF assessed as increase in dead cells at 50 uM after 24 hrs by Calcein-AM/ethidium bromide staining-based fluorescence assay (reference value: 2%). Format: functional.
Data set [10] relates to UACC-903. Nature of the data set: Induction of apoptosis in human UACC-903 cells harboring BRAF mutant assessed as late apoptotic cells at 25 uM after 24 hrs by Annexin V/7-AAD staining-based assay (reference value: 1.56%). The data set is classed as functional.
The nature of data set [11]: Antiproliferative activity against human 1205 Lu cells after 48 hrs by MTT assay. Format: functional, cell-based. The method, boiled down: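 3,000 cells per well, grown at 37 °C (DMEM with 10% FBS and penicillin/streptomycin; HCT116 in McCoy's 5A). Cells exposed in triplicate to 0.5–25 μM compound for 48 h. MTT (5 mg/mL PBS stock) added for 3 h, formazan dissolved in DMSO, OD read at 570 nm minus 630 nm background. IC50 from non-linear regression of two independent experiments.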
(Tetrazolium assays rely on reduction of a dye to a coloured formazan, in cell work by metabolically active cells.)

Data set [12] has as its system UACC-903. Nature of the data set: Induction of apoptosis in human UACC-903 cells harboring BRAF mutant assessed as live cells level at 25 uM after 24 hrs by AAD dye containing caspase 3/7 activity assay (reference value: 90.06%). The data set is classed as functional.
Data set [13] can be described thus: Selectivity ratio of cytotoxicity against human MCF10A cells to cytotoxicity against human MCF7 cells. To be noted: MCF10A cells versus MCF7 cells. The data set is classed as toxicity, cell-based.
The nature of data set [14]: Cytotoxicity against human MCF10A cells assessed as cell viability at 25 uM after 48 hrs by MTT assay relative to control. Format: cell-based, MCF-10A. The note with it: read-out: Activity. An outline of the steps: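 MTT viability at a single 25 μM dose, 48 h, 3,000 cells/well. MCF10A normal breast epithelial cells were kept in MEGM mammary epithelial medium; the cancer lines were in DMEM with 10% FBS, 37 °C. OD at 570 nm with 630 nm background, expressed relative to control.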

Active and inactive are the calls of the source. The rule behind the calls is not given here.

We go through 2 compounds from ChEMBL document CHEMBL4138168, “Design and synthesis of novel thiobarbituric acid derivatives targeting both wild-type and BRAF-mutated melanoma cells” (Eur J Med Chem, 2018).

A word on the IC50: it is the concentration that gives 50% inhibition. Turning to `O=C1NC(=S)N(c2ccccc2)C(=O)/C1=C/C=C/c1cccs1`, the Activity in [1] is 9.68%; in [2], 50.06%; in [3] it was 3.7%; in [4], 5%; in data set [5] it was 0.14%; in [8] it was 45%. The Activity is recorded as 40% in [9], 44.28% in data set [10] and 25.7% in [12]. Also, the outcome in [6] and in [7] was Active. Besides, half-maximal inhibition in data set [11] (IC50) was put at 13.5 µM. In addition, the selectivity ratio in data set [13] stood at 2. Further, the viability at 48 h, 25 µM in data set [14] stood at 60%.

In the case of `O=C1NC(=S)NC(=O)C1=C/C=C/c1cccs1`, the Activity is recorded as 5.46% in data set [1]; 38.14% in data set [2]; 5.12% in data set [3]; 65% in [4]; 0.58% in data set [5]; 85% in data set [8]. In addition, the results for the Activity in data set [9], in data set [10] and in [12] were 98%, 40.54% and 17.4%, respectively. Moreover, the outcome in data set [6] and in [7] was Active. Also, half-maximal inhibition in [11] (IC50) required 12.4 µM. For the same compound, the selectivity ratio in data set [13] stood at 2. Besides, the viability at 48 h, 25 µM in data set [14] was 60%.
